What was measured:
OATP1B1 = target: T1, OATP1B1 (Homo sapiens, UniProt Q9Y6L6); assay: Drug uptake by human hepatic OATP1B1 transporter expressed in HEK293 cells at 10 uM relative to wild type HEK293 cells; assay type: ADME, cell-based; conditions: HEK293 cells expressing OATP1B1, read-out: FC
T1 sequence (Q9Y6L6 whole entry): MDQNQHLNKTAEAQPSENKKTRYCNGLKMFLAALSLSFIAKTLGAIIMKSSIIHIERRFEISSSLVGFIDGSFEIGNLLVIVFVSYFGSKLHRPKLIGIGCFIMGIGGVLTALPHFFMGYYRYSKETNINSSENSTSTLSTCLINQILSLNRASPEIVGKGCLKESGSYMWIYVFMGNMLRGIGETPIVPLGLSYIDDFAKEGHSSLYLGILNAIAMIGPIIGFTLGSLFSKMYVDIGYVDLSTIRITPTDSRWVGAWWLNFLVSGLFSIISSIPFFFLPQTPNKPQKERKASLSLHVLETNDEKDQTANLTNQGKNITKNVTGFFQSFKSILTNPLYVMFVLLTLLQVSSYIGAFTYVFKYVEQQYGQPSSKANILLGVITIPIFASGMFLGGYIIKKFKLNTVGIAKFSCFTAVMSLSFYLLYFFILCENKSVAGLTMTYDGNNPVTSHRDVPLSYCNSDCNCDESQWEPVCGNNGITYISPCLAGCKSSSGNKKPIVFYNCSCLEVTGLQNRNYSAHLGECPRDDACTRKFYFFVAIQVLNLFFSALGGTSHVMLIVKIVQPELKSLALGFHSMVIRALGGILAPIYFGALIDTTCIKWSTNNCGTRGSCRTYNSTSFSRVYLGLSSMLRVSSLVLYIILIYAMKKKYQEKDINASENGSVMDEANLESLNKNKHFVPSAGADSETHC
In short: (§1)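 Individual hepatic OATP transporters were over-expressed in CHO or HEK293 cells: rat rOatp1a1, rOatp1a4 and rOatp1b2, and human hOATP1B1, hOATP1B3 and hOATP2B1. Substrate uptake is expressed as fold difference relative to the wild-type parental line. Rosuvastatin/pravastatin served as positive control and midazolam as negative control in each assay.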

OATP1B2 = target: T2, OATP1B2 (Rattus norvegicus, UniProt Q9QZX8); assay: Drug uptake by rat hepatic OATP1B2 transporters expressed in CHO cells at 1 uM relative to wild type CHO cells; assay type: ADME, cell-based; conditions: CHO cells expressing rat OATP1B2, read-out: FC; in short: as §1
T2 sequence (Q9QZX8 whole entry): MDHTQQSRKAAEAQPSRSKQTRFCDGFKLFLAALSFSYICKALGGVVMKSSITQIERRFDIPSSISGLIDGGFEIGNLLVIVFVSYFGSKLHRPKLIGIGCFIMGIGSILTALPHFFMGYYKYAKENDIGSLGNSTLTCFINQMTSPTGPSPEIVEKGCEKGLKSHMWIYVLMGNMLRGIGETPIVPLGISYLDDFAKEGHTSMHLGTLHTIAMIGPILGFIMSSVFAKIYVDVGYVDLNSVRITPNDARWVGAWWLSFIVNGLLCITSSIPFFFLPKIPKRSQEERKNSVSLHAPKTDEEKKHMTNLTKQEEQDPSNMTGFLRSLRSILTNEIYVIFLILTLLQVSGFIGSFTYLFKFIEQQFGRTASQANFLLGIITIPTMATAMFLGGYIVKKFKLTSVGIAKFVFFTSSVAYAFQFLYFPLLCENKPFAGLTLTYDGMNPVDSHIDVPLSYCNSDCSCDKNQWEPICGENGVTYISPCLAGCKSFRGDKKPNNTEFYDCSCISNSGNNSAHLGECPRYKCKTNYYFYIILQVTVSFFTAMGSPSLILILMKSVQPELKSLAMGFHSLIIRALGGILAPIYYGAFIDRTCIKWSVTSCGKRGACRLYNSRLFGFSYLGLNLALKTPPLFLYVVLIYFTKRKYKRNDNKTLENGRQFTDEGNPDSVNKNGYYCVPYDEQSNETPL

[1] = Fraction unbound in dog plasma at 0.5 ug/ml; assay type: ADME, cell-free, Canis lupus familiaris
In short: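 Unbound fraction in rat, dog or human plasma, measured at a drug concentration of 0.5 μg/mL.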

[2] = Terminal half life in human plasma at 40 mg administered as single dose; assay type: ADME, cell-free; conditions: read-out: beta t1/2 (converted)
Syrian golden hamster = assay: Inhibition of cholesterol synthesis in golden syrian hamster assessed as reduction of [14C]-cholesterol level at 10 mg/kg, po followed by 2 hrs after treated with 80 uCi, ip of [14C]-sodium acetate measured after 4 hrs by liquid scintillation counting relative to control; assay type: functional; conditions: Mesocricetus auratus
In short: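 Hamsters dosed po at 10 mg/kg at t = 0 h. Intraperitoneal 14C sodium acetate at t = 2 h, blood drawn at t = 4 h for 14C cholesterol. Percent inhibition vs untreated controls, n = 8/group.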

Canis familiaris [3] = assay: fAUC (0 to 24 hrs) in dog at 1 mg/kg, iv; assay type: ADME, organism-based, Canis lupus familiaris; parameters: dose 1 mg/kg, route intravenous; conditions: in vivo
In short: (§2)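 Rat and dog given 1 mg/kg iv, or po at 10 mg/kg (rat) or 5 mg/kg (dog). Plasma sampled to 24 h. AUC(0-24) as free drug using plasma protein binding values. Geometric mean of n = 2 animals/group; dog po n = 3 or n = 1.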

Hepatocyte = assay: Drug uptake in sandwich-cultured human hepatocytes assessed per mg of protein at 1 uM; assay type: ADME, cell-based
In short: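 Rat or human hepatocytes were cultured in sandwich configuration with a Matrigel overlay and compound uptake was measured. Active uptake was assessed by inhibition with the pan-OATP inhibitor rifamycin SV. Rosuvastatin/pravastatin served as positive control and midazolam as negative control.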

Canis familiaris [4] = assay: fAUC (0 to 24 hrs) in dog at 5 mg/kg, po; assay type: ADME, organism-based, Canis lupus familiaris; parameters: dose 5 mg/kg, route oral; conditions: in vivo; in short: as §2
[5] = Volume of distribution at steady state in dog at 1 mg/kg, iv; assay type: ADME, organism-based, Canis lupus familiaris; parameters: dose 1 mg/kg, route intravenous; conditions: in vivo, read-out: Vdss; in short: as §2
Canis familiaris [6] = assay: fCmax in dog at 5 mg/kg, po; assay type: ADME, organism-based, Canis lupus familiaris; parameters: dose 5 mg/kg, route oral; conditions: in vivo
In short: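 Single po dose: rat 10 mg/kg (n = 2), dog 5 mg/kg (n = 1 or 3 animals). Values are geometric means. Cmax is given as free drug concentration using plasma protein binding values, which were determined at 0.5 μg/mL.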

Plasma = assay: fCmax in human plasma at 40 mg administered as single dose; assay type: ADME, cell-free
In short: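 Phase 1 single ascending oral dose in healthy volunteers, with N per dose group. Total plasma Cmax and AUC(0-∞) were measured. Free-drug exposures were derived from these using plasma protein binding (human plasma fu measured at 0.5 μg/mL).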

Rattus norvegicus = assay: fAUC (0 to 24 hrs) in rat at 10 mg/kg, po; assay type: ADME, organism-based; parameters: dose 10 mg/kg, route oral; conditions: in vivo; in short: as §2
Homo sapiens = assay: Inhibition of HMG-CoA reductase in human assessed as decrease in AUC (0 to 72 hrs) of mevalonate level in plasma at 40 mg administered as single dose relative to control; assay type: functional
[7] = AUC (0 to infinity) in human plasma at 40 mg administered as single dose; assay type: ADME, cell-free; parameters: dose 40 mg, time infinity
In short: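 Phase 1 single ascending oral dose in healthy volunteers, about 5–6 subjects per dose. Total plasma drug Cmax and AUC(0-∞) were measured. Free-drug exposures were derived using plasma protein binding.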

[8] = Ratio of fAUC (0 to 24 hrs) in liver to plasma in Sprague-Dawley rat at 10 mg/kg, po; assay type: ADME, organism-based; parameters: dose 10 mg/kg, route oral; conditions: liver and plasma
In short: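 Sprague-Dawley rats given a single oral dose (10 or 25 mg/kg). Free drug measured in liver and plasma at 0, 0.5, 1, 2, 3, 4, 7 and 24 h, n = 3/time point.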

| Structure (SMILES) | uptake ratio at 10 µM (OATP1B1) | uptake ratio at 1 µM (OATP1B2) | fraction unbound at 0.5 ug/ml [1] | half-life [2] | inhibition in vivo at 10 mg/kg (Syrian golden hamster) | fAUC (Canis familiaris [3]) | Drug uptake (Hepatocyte) | fAUC (Canis familiaris [4]) | Vd [5] | fCmax (Canis familiaris [6]) | fCmax (Plasma) | fAUC (Rattus norvegicus) | inhibition (INH) (Homo sapiens) | AUC(0-inf) [7] | Kp uu [8] |
| --- | --- | --- | --- | --- | --- | --- | --- | --- | --- | --- | --- | --- | --- | --- | --- |
| Cc1ncc2n1-c1ccc(Cl)cc1C(c1ccccc1F)=NC2 [MIDAZOLAM] | 0.9 | 1.1 | – | – | – | – | – | – | – | – | – | – | – | – | – |
| CC[C@H](C)C(=O)O[C@H]1C[C@H](O)C=C2C=C[C@H](C)[C@H](CC[C@@H](O)C[C@@H](O)CC(=O)O)[C@H]21 [PRAVASTATIN] | 223 | 3.6 | – | – | – | – | – | – | – | – | – | – | – | – | – |
| Cc1ccc(CNC(=O)c2nn(-c3ccc(F)cc3)c(CC[C@@H](O)C[C@@H](O)CC(=O)O)c2C(C)C)cc1 | 18.4 | 2.9 | 0.032 | 8.57 h | -74% | 28 ng·h/mL | 7.8 pmol/min/mg | 64 ng·h/mL | 0.1 L/kg | 51.5 ng/mL | 90.3 ng/mL | 6.4 ng·h/mL | -3% | 5110 ng·h/mL | – |
| O=C([O-])C[C@H](O)C[C@H](O)CCn1c(-c2ccc(F)cc2)nc(C(=O)NCc2cccc(F)c2)c1C1CC1.[Na+] | 84.9 | 1.8 | 0.43 | 3.22 h | -68% | 293 ng·h/mL | 1.5 pmol/min/mg | 51 ng·h/mL | 0.1 L/kg | 5.4 ng/mL | 0.653 ng/mL | 2.7 ng·h/mL | -19% | 6.27 ng·h/mL | 41 |
| CC(C)c1nc(N(C)S(C)(=O)=O)nc(-c2ccc(F)cc2)c1/C=C/[C@@H](O)C[C@@H](O)CC(=O)O [ROSUVASTATIN] | 69.6 | – | – | – | -76% | – | 8 pmol/min/mg | – | – | – | – | – | – | – | 30 |
